High-throughput results deposited in PubChem by Sanford-Burnham Center for Chemical Genomics.
Shown are actives, neighbours in structure and some others; about 2.5% of the full set was active somewhere.
SENP8 block-1 = blocks the human protease SENP8; Q96LD8; purified SENP8, Z-RLRGG-aminoluciferin cleavage, luminescence; inhibition, % at 10 µM; 1.2% of 330,000 active; in the data active = inhibition above about 50%
SENP6 block = SENP6 protease inhibition; Recombinant SENP6 catalytic domain, aminoluciferin luminescence; inhibition, % at 10 µM; 1.8% of 330,000 active; AID 2599;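 active = inhibition above about 50% at the single tested dose, limit read from the data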
SENP8 block-2 = SENP8 (human) protease inhibition | AID 602440 | inhibition, % at 20 µM | 0.64% of 360,000 active | Q96LD8 | recombinant SENP8, Nedd8 substrate fluorescence; in the data active = inhibition mostly above about 40%, no sharp cut-off; inactive = mostly below about 27%
SENP7 block = blocks the human protease SENP7 | Q9BQF6 | recombinant SENP7, Z-RLRGG-aminoluciferin luminescence, 40 min | inhibition, % at 5 µM | 1.5% of 330,000 active;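 active = inhibition above about 50% at the single test dose, limit read from the data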
Target sequence (Q9BQF6 706-1050 limits assumed): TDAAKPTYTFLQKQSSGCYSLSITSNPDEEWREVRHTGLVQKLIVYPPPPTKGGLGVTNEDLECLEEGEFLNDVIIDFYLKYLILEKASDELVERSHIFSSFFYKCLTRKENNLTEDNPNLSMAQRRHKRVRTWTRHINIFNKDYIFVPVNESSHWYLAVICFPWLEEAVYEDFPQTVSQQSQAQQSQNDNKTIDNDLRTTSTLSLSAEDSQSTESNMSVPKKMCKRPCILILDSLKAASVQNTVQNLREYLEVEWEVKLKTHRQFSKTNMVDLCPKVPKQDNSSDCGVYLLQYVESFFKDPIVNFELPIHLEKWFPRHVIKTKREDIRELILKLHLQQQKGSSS
SENP1 FRET inh = SENP1 (human) catalytic domain inhibition | Q9P0U3 | recombinant SENP1 catalytic domain, CyPet-SUMO1-YPet FRET cleavage | inhibition, % at 10 µM | 0.21% of 360,000 active;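 active = inhibition at least 30% at 10 µM, raw YFP signal under a set limit, fluorescence ratio 0.5 to 1.5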
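material = recombinant human SENP1 catalytic domain, His6-tagged | quantity = 20 pM enzyme | reagent = 25 nM SUMO1 FRET substrate | compound dosing = 10 µM single point, 0.5% DMSO | timing = 50 min enzyme reaction, room temperature, light-protected | detection = FRET, CFP and YFP emission | control set = no-enzyme low, enzyme-DMSO high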
SENP8 confirm = human SENP8 inhibition, confirmed. AID 488912. 40% of 6,200 active. shares compounds with SENP7 block. Recombinant SENP8, Z-RLRGG-aminoluciferin luminescence, 60 min. inhibition, % at 12.5 µM;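 active = mean inhibition across replicates above about 50%, limit read from the data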
SENP6 confirm = human SENP6 inhibition, confirmed | shares compounds with SENP7 block | recombinant SENP6, Z-RLRGG-aminoluciferin luminescence | inhibition, % at 12.5 µM | 58% of 6,200 active
SENP7 confirm = human SENP7 inhibition, confirmed. recombinant SENP7, Z-RLRGG-aminoluciferin luminescence, 40 min. 69% of 6,200 active. inhibition, % at 12.5 µM. shares compounds with SENP7 block
Casp3 select = selectivity test for SENP inhibitors: human caspase-3 inhibition. shares compounds with SENP7 block. purified caspase-3, Z-DEVD-aminoluciferin luminescence, 60 min. inhibition, % at 12.5 µM. 60% of 6,200 active;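 active = mean inhibition above about 50%, limit read from the data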
Target sequence (P42574 28-227 limits assumed): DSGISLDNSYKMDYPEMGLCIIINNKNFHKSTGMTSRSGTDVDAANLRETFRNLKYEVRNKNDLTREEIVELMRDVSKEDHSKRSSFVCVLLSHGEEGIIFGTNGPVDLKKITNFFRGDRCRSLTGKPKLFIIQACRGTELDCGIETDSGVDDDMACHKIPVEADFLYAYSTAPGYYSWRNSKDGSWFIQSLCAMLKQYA
Luc interf = luminescence interference (SENP counter-screen); shares compounds with SENP7 block; Pre-incubated SENP8/Z-RLRGG-aminoluciferin, luciferase luminescence interference; inhibition, % at 12.5 µM; 39% of 6,200 active;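 active = mean inhibition above about 50% when retested at one dose, limit read from the data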
A number is an active result; i = inactive; nt = no result shown.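 The calls were made as follows, unless noted: active = mean inhibition above about 50% in the one-dose retest (limit read from the data); inactive = the rest.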

SMILES	SENP8 block-1	SENP6 block	SENP8 block-2	SENP7 block	SENP1 FRET inh	SENP8 confirm	SENP6 confirm	SENP7 confirm	Casp3 select	Luc interf
COc1ccccc1S(=O)(=O)N(C)C[C@@H]1OCc2cn(nn2)CCCC(=O)N([C@H](C)CO)C[C@H]1C	nt	nt	i	nt	i	nt	nt	nt	nt	nt
C=CCN1C(=O)/C(=C/c2ccc(-c3ccc(F)cc3)o2)SC1=S	i	i	i	i	i	nt	nt	nt	nt	nt
Cc1cc(OCc2ccc(C(=O)n3cccn3)o2)ccc1Cl	i	50	i	i	i	i	i	i	i	i
CCOc1ccc(/C=C2\CCC(C3CCCC3)C2=O)cc1OC (stereo not given)	i	i	i	i	i	nt	nt	nt	nt	nt
CC(NC(=O)CNC(=O)c1ccco1)c1ccccc1 (stereo not given)	i	i	i	i	i	nt	nt	nt	nt	nt
c1ccc2c(c1)CCN(c1nc3cc4c(cc3s1)OCCO4)C2	96	97	i	99	i	98	99	102	97	83
CC1=C/C(=C(\c2ccc(O)c(C)c2)c2ccccc2S(=O)(=O)O)C=CC1=O	i	i	i	i	i	nt	nt	nt	nt	nt
O=C(Cn1cncn1)NCCCc1ccccc1	i	i	i	i	i	nt	nt	nt	nt	nt
Cn1cnc(S(=O)(=O)N2CCCCC2c2cc(C(=O)Nc3cccc(C#N)c3)no2)c1 (stereo not given)	nt	nt	i	nt	i	nt	nt	nt	nt	nt
CCn1c(Cc2ccccc2)nnc1SC(C)C(=O)NC1CC1 (stereo not given)	91	i	i	i	i	i	i	i	i	i
COCCn1c(C)cc(C(=O)COC(=O)c2cccnc2SC)c1C	78	87	i	85	i	86	86	98	91	69
O=C1CN(C(=O)N[C@@H](Cc2ccccc2)C(=O)N[C@@H](Cc2ccccc2)C(=O)O)c2ccccc2N1	i	i	i	i	i	nt	nt	nt	nt	nt
Cc1cc(C(=O)COC(=O)c2n[nH]c3ccccc23)c(C)n1CC1CCCO1 (stereo not given)	87	86	i	i	i	i	92	99	90	77
Cc1ccc(NC(=O)CS(=O)CC(=O)Nc2cnc3ccccc3c2)cc1Cl (stereo not given)	i	i	i	i	i	nt	nt	nt	nt	nt
O=[N+]([O-])c1ccc2nc(-c3ccc(Cl)cc3)[nH]c2c1	54	75	i	63	i	68	72	87	50	i
CCOC(=O)c1ccc(Nc2nc(N)c3cc(OC)c(OC)cc3n2)cc1	73	76	i	97	i	66	78	95	58	64
CC1CCN(C(=O)c2ccccc2SCC(=O)NCC2CCCCC2)CC1	i	i	i	i	i	nt	nt	nt	nt	nt
Cc1ccc(C2=NOC(C)(c3nnc(-c4ccc(Cl)cc4)o3)C2)cc1 (stereo not given)	i	i	i	i	i	nt	nt	nt	nt	nt
O=C(NCCN1CCc2ccccc2C1)Nc1ccc(F)cc1	i	i	i	i	i	nt	nt	nt	nt	nt
CC(=O)c1sc(Nc2nc3ccc(F)cc3s2)nc1C	53	81	i	i	i	i	72	90	i	i
CCC1(c2ccccc2)NC(=O)N(CC(=O)NCc2ccc(OC)cc2)C1=O (stereo not given)	i	i	i	i	i	nt	nt	nt	nt	nt
O=C(NCc1ccc(F)cc1)C1CCN(S(=O)(=O)c2cccc3nonc23)CC1	i	i	i	i	i	nt	nt	nt	nt	nt
O=C(Nc1nc2ccsc2c(=O)s1)c1ccc(F)cc1Cl	86.0	88.6	i	98.3	i	i	52.1	i	51.8	i
O=C(Nc1ccc(NC(=O)c2cccs2)cc1)c1ccc2c(c1)OCCO2	i	i	i	i	i	nt	nt	nt	nt	nt
CC(C)c1ccc(C2CC(=O)c3cnc(N4CCc5ccccc5C4)nc3C2)cc1 (stereo not given)	i	i	i	i	i	nt	nt	nt	nt	nt
SMILES	SENP8 block-1	SENP6 block	SENP8 block-2	SENP7 block	SENP1 FRET inh	SENP8 confirm	SENP6 confirm	SENP7 confirm	Casp3 select	Luc interf
C/C(=N\NC(=O)c1ccccc1NC(=O)c1ccc(Cl)cc1)c1ccncc1	89.1	96.8	i	97.1	i	i	96.3	100.6	97.7	i
Cc1ccc(N=Nc2c(=O)[nH]n3c(=O)cc(C)[nH]c23)cc1	53.5	75.9	i	i	i	i	i	59.7	61.4	i
Cn1cccc1C(=O)C(=O)Nc1ccc(F)c(F)c1	80.3	89.5	i	83.1	i	i	i	76.6	53.3	i
Cc1ccc(-n2c(SCC(=O)NC3CCS(=O)(=O)C3)nc3ccccc3c2=O)c(C)c1 (stereo not given)	nt	nt	i	nt	i	nt	nt	nt	nt	nt
CC/C(=N/Nc1ccccc1C)c1cnnc(SC)n1	i	i	i	i	i	nt	nt	nt	nt	nt
CCCc1ccc(OCc2ccc(C(=O)NN)o2)c(OC)c1	i	i	i	i	i	nt	nt	nt	nt	nt
Brc1ccc(NCc2nnc3n2CCCCC3)cc1	i	i	i	99	i	i	i	i	i	i
O=C(/C=C/Nc1ccc([N+](=O)[O-])cc1Br)c1cccc2ccccc12	i	87.2	i	85.6	i	i	i	i	i	i
O=C(O)c1ccc(-c2noc(-c3ccccc3Cl)n2)cc1	96.6	97.1	i	87.8	i	98.8	99.3	102.9	98.5	98.1
c1ccc(-c2cc(-c3ccccc3)ncn2)cc1	i	i	i	i	i	nt	nt	nt	nt	nt
CC(C)(C)NC(=S)Nc1ccc(Nc2ccccc2)cc1	i	i	i	50.5	i	i	i	i	i	i
COc1ccc(C(=O)O/N=C(\N)c2ccc(Br)cc2)cc1	i	i	i	i	i	nt	nt	nt	nt	nt
CN(Cc1ccco1)C(=O)C1CCCN(c2ncnc3c2nc2n3CCCCC2)C1 (stereo not given)	i	i	i	i	i	nt	nt	nt	nt	nt
COc1ccc(C)cc1NC(=O)C1CCCN(S(=O)(=O)c2cccnc2)C1 (stereo not given)	60	i	i	i	i	i	i	i	i	i
CC(/C=C/c1ccc(O)cc1)=N/O	81	91	i	85	i	86	84	96	93	86
CCN(CC)c1ccc(/C=N/NC(=O)c2ccc3c(c2)OCCO3)cc1	i	i	i	i	i	nt	nt	nt	nt	nt
COC(=O)CSc1nnc(CNc2ccc(Cl)cc2)n1-c1ccccc1	i	i	i	i	i	nt	nt	nt	nt	nt
O=C(CN1CCc2ccccc2C1)Nc1ccc(Br)cc1	i	i	i	i	i	nt	nt	nt	nt	nt
Cc1ccc(-c2nnc(-c3cccs3)o2)cc1	68.2	i	i	81.3	i	71.9	87.4	98.7	85.5	i
O=C1C(Cl)=C(N2CCC(C(=O)O)CC2)C(=O)c2ccccc21	i	63	i	i	i	56	71	i	i	i
c1ccc(Nc2nc(-c3ccccn3)cs2)cc1	i	i	i	60	i	60	61	88	54	76
COc1ccc(C(=O)CC(=O)c2ccccc2)cc1	67.1	77.1	i	73.6	i	70.5	70.1	92.0	55.0	58.8
O=C(Nc1ccc2ncccc2c1)c1cccc(Br)c1	i	53	i	i	i	i	i	65	i	i
COc1ccccc1NC(=S)N1CCN(c2ccccc2F)CC1	i	i	i	i	i	nt	nt	nt	nt	nt
